# From PubChem BioAssay AID720543 (The Scripps Research Institute Molecular Screening Center, 2013)
# Screen size: about 370,000 compounds; about 2,000 (0.54%) were called active. Shown is part of a subset that was picked to be rich in actives. A number with no mark means an inactive call.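 The calls were made as follows: active = inhibition exceeding the mean over every tested compound plus 3 SD (cut at about 30% in these data); inactive = the rest.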
# Target: (Lyso)-N-acylphosphatidylethanolamine lipase (Mus musculus) (UniProt Q8VD66)
# Test: mouse ABHD4 hydrolase activity blockers – biochemical, fluorescence polarization, primary screen (AID 720543);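 also: 0% = plate median of compound wells and 100% = S159A mutant with DMSO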
# Conditions: purified mABHD4, FP-Rh probe fluorescence polarization; at 8.92 µM; hits give high values
# In short: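 Assay system: wild-type mouse ABHD4 protein; compound: single nominal dose of 8.92 µM, 0.89% DMSO final; schedule: 45 min + 60 min at 25 °C; measured by: FP readout, ex 525 nm / em 598 nm; evaluation: % inhibition of FP-Rh probe binding versus controls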
# Chain of (Lyso)-N-acylphosphatidylethanolamine lipase (Mus musculus) (Q8VD66 whole entry, looked up): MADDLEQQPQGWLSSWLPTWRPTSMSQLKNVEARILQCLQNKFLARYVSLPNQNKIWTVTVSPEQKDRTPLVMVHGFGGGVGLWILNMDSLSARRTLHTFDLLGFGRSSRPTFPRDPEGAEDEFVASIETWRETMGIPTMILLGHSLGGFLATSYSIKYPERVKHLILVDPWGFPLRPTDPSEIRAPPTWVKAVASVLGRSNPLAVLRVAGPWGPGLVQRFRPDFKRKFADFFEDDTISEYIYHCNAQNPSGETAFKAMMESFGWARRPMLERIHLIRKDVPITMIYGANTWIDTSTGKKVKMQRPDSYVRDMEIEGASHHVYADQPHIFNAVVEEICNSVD
row,Structure (SMILES),inhibition
1,CC12CN3CC(C)(CN(C1)C3c1cccs1)C2 (stereo not given),2.23%
2,C/C=C/CC1(CC)C(=O)NC(=S)NC1=O,5.1%
3,CCOc1cccc(=NC2CCCCC2)c2c(C)[nH]c(C)c12,34.4% (active)
4,CO[C@H]([C@H](C)/C=C/N(C)C=O)[C@@H](C)C(=O)CC[C@H](C)[C@H](O)[C@H](C)[C@H]1OC(=O)/C=C/C(C)=C/[C@H](O)[C@H](OC)C[C@@H]2C=CC[C@@H](C[C@H](OC)[C@@]3(CO3)[C@@H](OC)C[C@@H](OC)[C@@H]1C)O2,-6.78%
5,COc1cc(-n2c(=S)[nH]c3ccc(C)cc3c2=O)c(Cl)cc1Cl,36.9% (active)
6,c1ccc(C2NCc3ccccc3-n3cccc32)cc1 (stereo not given),6.15%
7,Clc1ccc([C@@H]2CC3CCC2N3)cn1 (stereo not given in full),7.57%
8,COc1ccc(NC(=O)N2CCC3(CC2)OCCO3)c(OC)c1,2.18%
9,O=c1c2ccccc2[nH]c(=S)n1-c1cccc(Cl)c1,6.67%
10,CCOc1ccc(-c2cc(C)[n+](CCN(CC)CC)c(-c3ccc(OCC)cc3)c2)cc1,5.92%
